Results on one molecule are retold here after ChEMBL document CHEMBL3600302, “A Ligand-Based Drug Design. Discovery of 4-Trifluoromethyl-7,8-pyranocoumarin as a Selective Inhibitor of Human Cytochrome P450 1A2” (J Med Chem, 2015).

In one data set the target is T1, Cytochrome P450 1A1 (Homo sapiens, UniProt P04798).
T1 sequence (P04798 whole entry): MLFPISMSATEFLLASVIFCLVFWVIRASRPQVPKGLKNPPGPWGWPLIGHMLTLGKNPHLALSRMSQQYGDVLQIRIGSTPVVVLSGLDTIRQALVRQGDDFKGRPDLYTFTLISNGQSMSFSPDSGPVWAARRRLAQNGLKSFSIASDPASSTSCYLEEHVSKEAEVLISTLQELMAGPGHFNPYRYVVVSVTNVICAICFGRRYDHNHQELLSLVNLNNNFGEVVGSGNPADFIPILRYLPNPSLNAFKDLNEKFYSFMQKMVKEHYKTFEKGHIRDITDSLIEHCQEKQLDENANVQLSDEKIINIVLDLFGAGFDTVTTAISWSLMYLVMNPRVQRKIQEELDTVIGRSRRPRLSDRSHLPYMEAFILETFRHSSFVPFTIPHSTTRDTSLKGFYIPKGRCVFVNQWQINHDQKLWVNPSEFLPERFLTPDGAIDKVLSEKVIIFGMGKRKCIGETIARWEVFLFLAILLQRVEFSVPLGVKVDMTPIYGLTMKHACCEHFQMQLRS
The data set can be described thus: Inhibition of human microsomal CYP1A1-dependent ethoxyresorufin-O-deethylase activity by spectrofluorimetric analysis in presence of NADPH regenerating solution. An outline of the steps:
(§1)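 Microsomal P450 (final 5 nM) in 0.1 M potassium phosphate pH 7.6 with MgCl2 at 37 °C. Substrate final 5 µM: ethoxyresorufin for 1A1/1B1, methoxyresorufin for 1A2. […] Ki was taken as the x-intercept of Dixon plots (1/v0 vs [I]). Mean ± SD of three independent experiments. Selectivity ratios are ratios of these Ki.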

The target in data set [1] is T2, Cytochrome P450 1B1 (Homo sapiens, UniProt Q16678).
T2 sequence (Q16678 whole entry): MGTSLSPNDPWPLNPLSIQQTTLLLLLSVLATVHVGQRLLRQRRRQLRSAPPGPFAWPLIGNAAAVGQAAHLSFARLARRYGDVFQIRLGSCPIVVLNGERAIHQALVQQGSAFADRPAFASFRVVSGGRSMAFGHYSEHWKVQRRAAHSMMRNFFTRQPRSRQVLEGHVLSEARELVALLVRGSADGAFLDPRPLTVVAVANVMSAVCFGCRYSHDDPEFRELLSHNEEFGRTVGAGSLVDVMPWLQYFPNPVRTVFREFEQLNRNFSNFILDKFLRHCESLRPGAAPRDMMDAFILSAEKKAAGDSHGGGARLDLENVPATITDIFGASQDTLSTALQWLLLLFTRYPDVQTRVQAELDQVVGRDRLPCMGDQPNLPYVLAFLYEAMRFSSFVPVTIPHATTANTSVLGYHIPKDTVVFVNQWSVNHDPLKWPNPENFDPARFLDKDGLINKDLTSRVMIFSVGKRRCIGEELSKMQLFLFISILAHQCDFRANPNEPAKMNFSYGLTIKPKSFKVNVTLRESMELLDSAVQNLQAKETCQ
Description: Inhibition of human microsomal CYP1B1-dependent ethoxyresorufin-O-deethylase activity by spectrofluorimetric analysis in presence of NADPH regenerating solution. Summed up:
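Microsomal P450 (final 5 nM) in 0.1 M potassium phosphate pH 7.6 with MgCl2 at 37 °C. Substrate final 5 µM: ethoxyresorufin for 1A1/1B1, methoxyresorufin for 1A2. Ki was taken as the x-intercept of Dixon plots (1/v0 vs [I]). Mean ± SD of three independent experiments. Selectivity ratios are ratios of these Ki.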

The species named for data set [2] is Homo sapiens. Description: Selectivity ratio of Ki for human microsomal CYP1A1 to Ki for human microsomal CYP1A2. Summed up:
as §1

For data set [3], the species on record is Homo sapiens. Description: Selectivity ratio of Ki for human microsomal CYP1B1 to Ki for human microsomal CYP1A2. An outline of the steps: as §1
In data set [4] the target is T2, Cytochrome P450 1B1. The data set can be described thus: Inhibition of human microsomal CYP1B1-dependent ethoxyresorufin-O-deethylase activity at 10 nM measured over 6 mins by spectrofluorimetric analysis in absence of NADPH regenerating solution. Particulars: 0.1 h, 0.01 µM; call rule not given here. Summed up: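 Microsomal P450 in 0.1 M potassium phosphate pH 7.6 with MgCl2 and 10 nM inhibitor in DMSO, 2 mL final. Preincubated 5 min at 37 °C either with NADPH-regenerating solution, or without it, with NADPH then added at start. Reaction started with ethoxyresorufin (final 5 µM). Resorufin formation followed 6 min at 37 °C.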

Data set [5] has as its target T3, Aryl hydrocarbon receptor (Homo sapiens, UniProt P35869).
T3 sequence (P35869 whole entry): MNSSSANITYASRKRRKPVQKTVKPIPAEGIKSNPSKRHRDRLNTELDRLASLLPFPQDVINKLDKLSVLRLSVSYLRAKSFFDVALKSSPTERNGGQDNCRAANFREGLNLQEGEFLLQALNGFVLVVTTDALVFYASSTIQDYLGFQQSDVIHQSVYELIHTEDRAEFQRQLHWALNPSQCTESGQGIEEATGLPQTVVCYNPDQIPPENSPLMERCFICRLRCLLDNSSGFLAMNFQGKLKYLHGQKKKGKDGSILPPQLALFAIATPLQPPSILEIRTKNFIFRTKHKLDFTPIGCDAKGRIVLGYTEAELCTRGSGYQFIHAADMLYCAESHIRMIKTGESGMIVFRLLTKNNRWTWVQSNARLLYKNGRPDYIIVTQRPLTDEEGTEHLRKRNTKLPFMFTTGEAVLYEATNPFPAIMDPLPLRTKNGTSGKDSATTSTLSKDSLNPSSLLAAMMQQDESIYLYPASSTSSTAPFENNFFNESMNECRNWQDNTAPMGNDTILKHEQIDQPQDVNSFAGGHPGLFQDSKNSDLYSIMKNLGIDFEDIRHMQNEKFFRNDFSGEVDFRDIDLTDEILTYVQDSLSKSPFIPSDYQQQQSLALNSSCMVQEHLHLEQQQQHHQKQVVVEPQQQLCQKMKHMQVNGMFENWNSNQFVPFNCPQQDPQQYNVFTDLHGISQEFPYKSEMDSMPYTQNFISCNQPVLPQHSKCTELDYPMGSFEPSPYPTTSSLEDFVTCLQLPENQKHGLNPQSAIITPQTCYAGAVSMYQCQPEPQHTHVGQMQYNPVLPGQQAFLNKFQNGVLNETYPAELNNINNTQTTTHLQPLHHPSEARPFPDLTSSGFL
Description: Activation of human AhR expressed in Saccharomyces cerevisiae MYA-3637 assessed as upregulation of […] at >10^-7 M by LacZ reporter assay. Type of data set: ADME. An outline of the steps: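 Yeast MYA-3637 carrying integrated human AhR (GAL promoter) and a lacZ reporter, grown on synthetic minimal medium without tryptophan, with galactose as carbon source. Compounds in DMSO were added to overnight culture in quadruplicate. Next day A600 was read, then lysis buffer (0.2% sarcosyl, 1 mM DTT, 0.4 mg/mL ONPG) was added. A405/A600 ratio was taken. βNF 10^-8 M served as positive control. At least three repeats.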
For orientation: Reporter assays use an easily measured gene product as a stand-in for the process of interest.

Usually Ki stands for the equilibrium dissociation constant of an inhibitor or competing ligand from its target. As to `Cc1cc2c(ccc3c(=O)cc(-c4ccccc4)oc32)o1`, the inhibition constant (Ki) turned out to be 430 nM on Cytochrome P450 1A1 and 180 nM on Cytochrome P450 1B1 [1]. Further, the Ratio Ki was determined as 14 in the data set filed under Homo sapiens [2] and 6 in the data set listed under Homo sapiens [3]. Further, the “inhibition (INH)” value at Cytochrome P450 1B1 [4] is on record as “Not Active”. Further, the result in data set [5] was Active.
